In PubChem BioAssay:
Results filed as inconclusive are left out.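 Rule for the calls, unless noted: active = inhibition over a set limit, the all-compound mean plus 3 SD, in both replicate runs; inconclusive = over that limit in just one replicate run; inactive = at or under that limit in both runs.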

Experiments:
[1] = S. cerevisiae growth inhibition in permissive medium (OD615), pilot counter-assay for S. cerevisiae lifespan shortening project, permissive growth control (AID 705;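 active = growth inhibition above 25% in both replicates, a cutoff set 3 SD above the mean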); conditions: OD615, 24 h, at 10 µM, stronger effect = higher value
Method in brief: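 assay system = Saccharomyces cerevisiae strain carrying genetically modified DeaD replicative-lifespan system | medium = SC raffinose/galactose permissive medium | dosing = 10 µM single dose, 0.25% DMSO | schedule = 24 h compound exposure at 30 °C after 4 h pre-growth | measured by = OD at 615 nm | read-out basis = growth inhibition from lowered OD615 after 24 h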

[2] = S. cerevisiae growth inhibition in restrictive medium, OD615, pilot screen, restrictive growth control, yeast lifespan reduction project (AID 706;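 active = growth inhibition above a set limit, 3 SD over mean compound inhibition, in both replicates, cut at about 43% in these data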;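 note: modified DeaD lifespan yeast strain shifted to restrictive glucose medium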); conditions: OD615, 48 h, at 10 µM, stronger effect = higher value
Method in brief: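 Buffer or medium: CSMM-D glucose medium. Material: genetically modified Saccharomyces cerevisiae, DeaD replicative lifespan assay strain. Times: 48 h compound exposure at 30 °C. Measured by: optical density at 615 nm.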

[3] = doxorubicin toxicity protection in MRP-1 cells – H69AR cells, CellTiter-Glo, duplicate, MRP-1 activator project, pilot screen (AID 807;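 active = viability increase at or above a cutoff of the median across tested compounds plus 3 SD, cut at about 8.5% in these data, passing the limit was not always enough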;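 note: compound pretreatment 18-22 h then 72 h combined with doxorubicin; 0% = doxorubicin alone and 100% = vehicle without doxorubicin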); conditions: H69AR viability with doxorubicin, CellTiter-Glo luminescence; at 10 µM; stronger effect = higher value
[4] = viability of HCT116 without oncogenic beta-catenin – human colon tumor cells, pilot screen (AID 823;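 active = cell viability at or below a set limit in both duplicate runs, the limit being the all-compound median minus 4 SD, cut at about 23% in these data, passing the limit was not always enough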;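 note: 0% = wells killed by 20 µM Hyamine and 100% = untreated DMSO cell wells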); conditions: HCT116 beta-catenin knockout viability, CellTiter-Glo, 60 h; at 10 µM; stronger effect = lower value
[5] = viability of PTEN-null HCT116 cells – cell-based, HCT116 clonal line, CellTiter-Glo, pilot screen (AID 824;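 active = viability at or below 27.92% in each of two runs, the all-compound median minus 4 SD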;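 note: 0% = 20 µM Hyamine control and 100% = vehicle cell control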); conditions: HCT116 PTEN-deleted viability, 60 h, at 10 µM, stronger effect = lower value
[6] = RAM pathway blockade in budding yeast – dse1pr::URA3 reporter, 5-FOA selection, pilot screen (AID 869);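 note: 0% = DMSO wells with no growth and 100% = 10 µM 1-NA-PP1 with full growth; RAM network block rescues cells from 5-FOA so hits raise OD615 growth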; conditions: S. cerevisiae dse1pr::URA3 5-FOA growth, OD615, 2 d; at 10 µM; stronger effect = higher value; strain carries analog-sensitive mutant Cbk1 kinase
[7] = RAM signaling pathway blockade in yeast – S. cerevisiae, Pdr1DBD-CYC8 efflux-inhibited sensitized strain, primary screen (AID 1298;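 active = RAM network inhibition above 8.4% in each of two replicates, 3 SD over the compound average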;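 note: 0% = DMSO untreated cells without growth and 100% = 10 µM 1-NA-PP1 full growth; higher means more yeast growth rescued from 5-FOA killing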); conditions: S. cerevisiae cbk1-as DSE1-URA3 strain, 5-FOA growth OD615, 2 d; at 50 µM; stronger effect = higher value

CCCc1cc(C(=O)Nc2cc(OC)c(Cl)cc2OC)no1
inactive: growth inhibition [1] -4.69% | growth inhibition [2] 4.3% | viability increase [3] -4.41% | viability [4] 89.5% | viability [5] 88.8% | inhibition [6] 0.45% | RAM network inhibition [7] 7.36%

Cc1cc(C)cc(OCCCCCNCCO)c1
inactive: growth inhibition [1] -8.19% | growth inhibition [2] -14.7% | viability increase [3] -3.03% | viability [4] 87.6% | viability [5] 86.5% | inhibition [6] 2.79% | RAM network inhibition [7] 2.47%

CCOc1cccc(N2C(=O)CC(NCc3ccc(S(N)(=O)=O)cc3)C2=O)c1 (stereo not drawn)
inactive: growth inhibition [1] -14.7% | growth inhibition [2] -1.03% | viability increase [3] -1.3% | viability [4] 101% | viability [5] 94.7% | inhibition [6] 0.44% | RAM network inhibition [7] 2.35%

Cc1noc(NS(=O)(=O)c2ccc(N3Cc4ccccc4C3=O)cc2)c1C
inactive: growth inhibition [1] -3.04% | growth inhibition [2] 0.35% | viability increase [3] -2.74% | viability [4] 102% | viability [5] 104% | inhibition [6] 1.45% | RAM network inhibition [7] 5.3%

Cc1cc(OC2CCCCC2)nc(-c2ccccc2O)n1
inactive: growth inhibition [1] -21.5% | growth inhibition [2] -17.2% | viability increase [3] -0.33% | viability [4] 87% | viability [5] 81.5% | inhibition [6] 1.9% | RAM network inhibition [7] 12.3%

COc1ccc(C(=O)CCC(=O)O)cc1
inactive: growth inhibition [1] -6.25% | growth inhibition [2] 0.095% | viability increase [3] -0.14% | viability [4] 98.1% | viability [5] 96.7% | inhibition [6] 2.16% | RAM network inhibition [7] -2.03%

CCCCNC(=O)c1cc2c(-c3ccc(Cl)cc3)nn(C)c2s1
inactive: growth inhibition [1] 3.71% | growth inhibition [2] 6.75% | viability increase [3] -5.53% | viability [4] 89.9% | viability [5] 88.7% | inhibition [6] 3.1% | RAM network inhibition [7] 4.05%

O=C(Cn1cc2c(n1)CCCC2)NCCCN1CCN(C2CCCCC2)CC1
inactive: growth inhibition [1] -3.58% | growth inhibition [2] 9.3% | viability increase [3] -0.74% | viability [4] 101% | viability [5] 93.1% | inhibition [6] 1.92% | RAM network inhibition [7] 0.77%

Cc1nnc(NC(=O)C(C)Sc2nncn2C)s1 (stereo not drawn)
inactive: growth inhibition [1] -15.9% | growth inhibition [2] -22.2% | viability increase [3] 3.71% | viability [4] 107% | viability [5] 94.8% | inhibition [6] 1.18% | RAM network inhibition [7] 1.06%

COCCCNC(=O)c1oc2ccc(S(=O)(=O)N(C)C3CCCCC3)cc2c1C
inactive: growth inhibition [1] 1.36% | growth inhibition [2] 5.4% | viability increase [3] 0.15% | viability [4] 90.1% | viability [5] 94.2% | inhibition [6] -0.46% | RAM network inhibition [7] 1.23%

COC(=O)C1(C)Nc2ccccc2C(=O)N1c1ccccc1C (stereo not drawn)
inactive: growth inhibition [1] -7.67% | growth inhibition [2] -8.55% | viability increase [3] -0.74% | viability [4] 104% | viability [5] 102% | inhibition [6] 2.51% | RAM network inhibition [7] 5.2%

Cc1cc(=S)n(-c2ccccc2)n1C
inactive: growth inhibition [1] 1.78% | growth inhibition [2] 7.75% | viability increase [3] -0.34% | viability [4] 102% | viability [5] 95.4% | inhibition [6] 1.21% | RAM network inhibition [7] 0.45%

O=C(Nc1ccc(Cl)c(Cl)c1)c1ccncc1
inactive: growth inhibition [1] -19.8% | growth inhibition [2] -34.8% | viability increase [3] -1.27% | viability [4] 101% | viability [5] 90.6% | inhibition [6] 0.83% | RAM network inhibition [7] 2.47%

Cn1c2c(c(=O)n(C)c1=O)C1c3ccccc3OCC1C(C)(C)O2 (stereo not drawn)
inactive: growth inhibition [1] -15.4% | growth inhibition [2] -19.5% | viability increase [3] -2.46% | viability [4] 98.7% | viability [5] 96.1% | inhibition [6] -0.05% | RAM network inhibition [7] 0.68%

Cc1oc2c(O)c(O)ccc2c(=O)c1-c1ccccc1
inactive: growth inhibition [1] -4.7% | growth inhibition [2] 1.24% | viability increase [3] 3.12% | viability [4] 95.1% | viability [5] 90.3% | inhibition [6] -0.32% | RAM network inhibition [7] -0.2%

NC(=O)C1CCN(C(=O)c2cnn(-c3ccccc3)c2NC(=O)c2ccco2)CC1
inactive: growth inhibition [1] -2.77% | growth inhibition [2] 1.08% | viability increase [3] -4.39% | viability [4] 99.7% | viability [5] 98.8% | inhibition [6] 1.67% | RAM network inhibition [7] 5.39%

CC1Cc2ccccc2N1C(=O)CCn1c(=O)sc2ccccc21 (stereo not drawn)
inactive: growth inhibition [1] -4.26% | growth inhibition [2] -16.9% | viability increase [3] -1.79% | viability [4] 93.3% | viability [5] 85.3% | inhibition [6] 1.17% | RAM network inhibition [7] 3.45%

Cc1ccc(-c2nc(CS(=O)CC(=O)NCc3ccccn3)c(C)o2)cc1 (stereo not drawn)
inactive: growth inhibition [1] -5.48% | growth inhibition [2] 7.86% | viability increase [3] -1.49% | viability [4] 92.2% | viability [5] 90.7% | inhibition [6] 0.745% | RAM network inhibition [7] 1.38%

Cc1ccc(OCCSc2cc(C)nc(N)n2)cc1
inactive: growth inhibition [1] -3.51% | growth inhibition [2] -3.22% | viability increase [3] 0.4% | viability [4] 95.6% | viability [5] 96% | inhibition [6] 1.12% | RAM network inhibition [7] 0.05%

CC(C)C(NS(=O)(=O)c1ccc2c(c1)oc(=O)n2C)C(=O)N1CCN(Cc2ccccc2)CC1 (stereo not drawn)
inactive: growth inhibition [1] -5.8% | growth inhibition [2] -20.3% | viability increase [3] -3.99% | viability [4] 88.9% | viability [5] 92% | inhibition [6] 2.62% | RAM network inhibition [7] -2.73%

CC(C)n1c(=O)[nH]c2ccccc21
inactive: growth inhibition [1] -18.3% | growth inhibition [2] -9.29% | viability increase [3] -4.28% | viability [4] 89% | viability [5] 89.8% | inhibition [6] 0.575% | RAM network inhibition [7] 2.88%

CCOc1ccc(NC(=O)CSc2nc3c(c(=O)n2-c2ccccc2OC)SCC3)cc1
inactive: growth inhibition [1] -4.54% | growth inhibition [2] -3.66% | viability increase [3] -2.57% | viability [4] 94.3% | viability [5] 82.5% | inhibition [6] 0.805% | RAM network inhibition [7] 1.18%

Cc1cc(C)c(NC(=O)c2ccc(S(=O)(=O)N3CCOCC3)cc2)c(C)c1
inactive: growth inhibition [1] -9.41% | growth inhibition [2] -8.03% | viability increase [3] -2.1% | viability [4] 101% | viability [5] 98.1% | inhibition [6] 0.57% | RAM network inhibition [7] 0.69%

Cn1c(=O)[nH]c(=O)c2c1nc(N1CCCCC1)n2CCSc1nc2ccccc2o1
inactive: growth inhibition [1] -4.52% | growth inhibition [2] -1.63% | viability increase [3] -3.7% | viability [4] 90.7% | viability [5] 92.4% | inhibition [6] 1.11% | RAM network inhibition [7] 1.87%
